Reference: ChEMBL document CHEMBL4382292, “Discovery of a Novel cGAMP Competitive Ligand of the Inactive Form of STING” (ACS Med Chem Lett, 2019)
pIC50: −log10 of the molar value. ≈ marks a conversion by molar mass, not a printed value.

Assays:
[1] = Intrinsic clearance in rat hepatocytes after 120 mins by LC-MS/MS analysis; assay type: ADME, cell-based, Hepatocyte; settings: read-out: CLH
[2] = Clearance in rat at 0.5 mg/kg, iv or 1 mg/kg, po; assay type: ADME, organism-based; settings: in vivo
Method in brief: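 Rat dosed iv at 0.5 mpk or po at 1 mpk, each as a solution in PEG400/H2O (60:40 (v/v)).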

[3] = Intrinsic clearance in human hepatocytes after 120 mins by LC-MS/MS analysis; assay type: ADME, cell-based, Hepatocyte; settings: read-out: CLH
[4] = Solubility of the compound in FaSSIF solution at 100 uM after overnight incubation by UPLC/DAD analysis; assay type: physicochemical
[5] = Apparent permeability in MDCK cells; assay type: ADME, cell-based, Canis lupus familiaris; settings: dog
[6] = biological target: Stimulator of interferon genes protein (Homo sapiens, UniProt Q86WV6); assay: Displacement of [3H]cGAMP from full length human HAQ STING expressed in Trichopulsia ni membranes preincubated for 30 mins followed by [3H]cGAMP addition and measured after 60 mins by scintillation counting method; assay type: cell membranes
Stimulator of interferon genes protein, sequence (Q86WV6 whole entry, looked up): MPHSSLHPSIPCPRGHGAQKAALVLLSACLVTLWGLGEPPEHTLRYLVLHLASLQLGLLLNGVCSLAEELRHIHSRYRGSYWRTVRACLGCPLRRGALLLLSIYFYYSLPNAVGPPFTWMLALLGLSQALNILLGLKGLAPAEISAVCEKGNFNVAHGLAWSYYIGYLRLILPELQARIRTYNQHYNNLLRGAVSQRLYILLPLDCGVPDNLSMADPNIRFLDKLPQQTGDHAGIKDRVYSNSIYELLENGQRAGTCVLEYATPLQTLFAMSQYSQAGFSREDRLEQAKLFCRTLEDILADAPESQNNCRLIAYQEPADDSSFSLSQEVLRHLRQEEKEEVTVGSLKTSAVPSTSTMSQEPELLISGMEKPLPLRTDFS

Structure (SMILES)	CLint scaled [1] [mL/min/kg]	clearance [2] [mL/min/kg]	CLint scaled [3] [mL/min/kg]	solubility at 100 µM [4] [µM]	Papp [5] [×10⁻⁶ cm/s]	pIC50 [6]
CC(C)(C)c1ccc(N2C(=O)c3ccccc3[C@H](C(=O)O)[C@H]2c2ccc3c(c2)OCCO3)cc1Cl	158	38	28	151 (≈ 74.3 µg/mL)	9	–
CC(C)(C)c1ccc(N2C(=O)c3cc(F)ccc3[C@H](CC(=O)O)[C@H]2c2ccc3c(c2)OCCO3)cc1Cl	240	45	31	187 (≈ 98 µg/mL)	18	–
O=C(O)[C@H]1c2ccccc2C(=O)N(c2ccc3c(c2)CCC3)[C@@H]1c1ccc(Oc2ccccc2)cc1 (racemic)	–	–	–	–	–	< 4.70
O=C(O)[C@H]1c2ccccc2C(=O)N(c2ccc3c(c2)CCC3)[C@@H]1c1ccc2c(c1)OC(F)(F)O2 (racemic)	–	–	–	–	–	< 4.70
N#Cc1ccc([C@@H]2[C@@H](C(=O)O)c3ccccc3C(=O)N2c2ccc3c(c2)CCC3)cc1 (racemic)	–	–	–	–	–	< 4.70
CC(C)c1ccc(N2C(=O)c3ccccc3[C@H](C(=O)O)[C@H]2c2ccc3ccccc3c2)cc1 (racemic)	–	–	–	–	–	< 4.70
CN(C)c1ccc([C@@H]2[C@@H](C(=O)O)c3ccccc3C(=O)N2c2ccc3c(c2)CCC3)cc1 (racemic)	–	–	–	–	–	< 4.70
